Assay results published in ChEMBL document CHEMBL4613269, “2-((4-Arylpiperazin-1-yl)methyl)benzonitrile Derivatives as Orally Available Inhibitors of Hepatitis C Virus with a Novel Mechanism of Action” (J Med Chem, 2020).
Calls of active or inactive are those of the source. No cut-off for these calls is given here.

Assays:
[1] = tested on: Hepatitis C virus; test: Antiviral activity against HCV expressing NS3 D168V mutant by qRT-PCR analysis based by Reed-Muench method; format: functional, organism-based, Hepacivirus hominis
Summary of the method: (§1)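 Huh7.5 cells seeded at 3×10^4/cm², infected 24 h later with wild-type or mutant HCV stock while compound or solvent was added at the same time. Intracellular HCV RNA measured by qRT-PCR at 72 h, normalised to GAPDH, 2^-ΔCT method. EC50 by Reed & Muench from eight-step 1:5 serial dilutions, triplicate wells.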

[2] = tested on: Coxsackievirus B3; test: Antiviral activity against Coxsackievirus B3 infected in Vero cells assessed as reduction in virus-induced cytopathic effect incubated for 48 hrs by Reed-Muench method; format: functional, organism-based; settings: Enterovirus B
[3] = Toxicity in Kunming mouse assessed as effect on body weight at 250 to 1000 mg/kg dosed via single oral gavage and measured on day 7 post treatment; format: organism-based; settings: in vivo
Summary of the method: (§2)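 Kunming mice, 4 groups of n = 6 (3 male, 3 female). Fasted from 12 h before to 1 h after dosing. Single oral gavage of 250, 500 or 1000 mg/kg suspended in 0.5% CMC-Na, or vehicle alone. Followed for 7 days: survival, body weight before and at day 7. Day-7 blood taken for AST, ALT, urea nitrogen and creatinine.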

[4] = Cytotoxicity in African green monkey Vero E6 cells assessed as reduction in cell viability; format: cell-based, Vero C1008; settings: chlorocebus sabaeus
[5] = Bioavailability in Sprague-Dawley rat at 5 mg/kg, iv measured after 0.08 to 72 hrs post dose by LC-MS/MS analysis; format: ADME, organism-based; settings: in vivo
Summary of the method: (§3)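 Single dose to fasted (12 h) animals: oral gavage 15 mg/kg as suspension in 0.5% CMC-Na, or iv 5 mg/kg dissolved in citric acid buffer pH 5.0 with 2.5% DMSO. Jugular vein blood on heparin at 0.08 (iv only) to 72 h. Plasma assayed by LC-MS/MS; parameters from noncompartmental analysis.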

[6] = Toxicity in Kunming mouse assessed as effect on ALT level at 250 to 1000 mg/kg dosed via single oral gavage and measured on day 7 post treatment; format: organism-based; settings: in vivo; summary of the method: as §2
[7] = Toxicity in Kunming mouse assessed as effect on blood urea nitrogen level at 250 to 1000 mg/kg dosed via single oral gavage and measured on day 7 post treatment; format: organism-based; settings: in vivo; summary of the method: as §2
[8] = tested on: Hepatitis C virus; test: Antiviral activity against HCV expressing NS5B S282T mutant by qRT-PCR analysis based by Reed-Muench method; format: functional, organism-based, Hepacivirus hominis; summary of the method: as §1
[9] = Apparent Volume of distribution in Sprague-Dawley rat at 5 mg/kg, iv measured after 0.08 to 72 hrs post dose by LC-MS/MS analysis; format: ADME, organism-based; settings: in vivo, read-out: Vz; summary of the method: as §3
[10] = tested on: Hepatitis C virus; test: Resistance index, ratio of EC50 for antiviral activity against HCV with glycoprotein E1 F291V mutant infected in human Huh7.5 cells to EC50 for Antiviral activity against HCV with wild type glycoprotein E1 infected in human Huh7.5 cells; format: functional, Hepacivirus hominis
Summary of the method: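 Huh7.5 cells seeded at 3×10^4/cm² and incubated 24 h, then infected with wild-type or E1 F291V mutant HCV while simultaneously treated with compound in eight-step 1:5 serial dilutions, run in triplicate. Intracellular HCV RNA was read by qRT-PCR at 72 h (2^-ΔCT, normalized to GAPDH). EC50 by Reed & Muench; the index is mutant EC50 over wild-type EC50.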

[11] = AUC (0 to 72 hrs) in beagle dog at 5 mg/kg, iv measured after 0.08 to 72 hrs post dose by LC-MS/MS analysis; format: ADME, organism-based, Canis lupus familiaris; parameters: time < 72 hr, dose 5 mg/kg, route intravenous; settings: in vivo; summary of the method: as §3
[12] = Drug level in beagle dog at 5 mg/kg, iv measured after 24 hrs post dose by LC-MS/MS analysis; format: ADME, organism-based, Canis lupus familiaris; settings: in vivo, read-out: Drug uptake; summary of the method: as §3
[13] = tested on: Hepatitis C virus; test: Antiviral activity against HCV GS4.3 infected in human Huh7.5 cells assessed as reduction in viral replication at 1 uM simultaneously treated with viral infection for 15 mins to 2 hrs and measured after 72 hrs by In-Cell Western assay; format: functional, organism-based; settings: Hepacivirus hominis
Summary of the method: (§4)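 Huh7.5 cells infected with HCV while incubated with compound, either for 4 h across a concentration series or at 1.0 µM for varied times down to 15 min. Supernatant then replaced with fresh medium. Intracellular Core protein measured by In-Cell Western at 72 h.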

[14] = Oral bioavailability in Sprague-Dawley rat at 5 mg/kg measured after 0.08 to 72 hrs after dose by LC-MS/MS analysis; format: ADME, organism-based; settings: in vivo
[15] = Drug level in beagle dog at 15 mg/kg, po measured after 24 hrs post dose by LC-MS/MS analysis; format: ADME, organism-based, Canis lupus familiaris; settings: in vivo, read-out: Drug uptake; summary of the method: as §3
[16] = tested on: Hepatitis C virus; test: Antiviral activity against HCV J6/JFH/JC1 infected in human Huh7.5 cells assessed as reduction in viral RNA levels incubated for 72 hrs by qRT-PCR analysis; format: functional, organism-based
Summary of the method: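 Huh7.5 cells seeded 24 h, then infected with wild-type (or mutant) HCV with compound added at the same time. Incubated 72 h. Intracellular HCV RNA measured by qRT-PCR, 2^-ΔCt method, normalized to GAPDH. Eight-step 1:5 serial dilutions in triplicate; EC50 by Reed & Muench; three independent experiments.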

[17] = Tmax in Sprague-Dawley rat at 15 mg/kg, po measured after 0.08 to 72 hrs post dose by LC-MS/MS analysis; format: ADME, organism-based; settings: in vivo
[18] = Drug level in Sprague-Dawley rat at 15 mg/kg, po measured after 72 hrs post dose by LC-MS/MS analysis; format: ADME, organism-based; settings: in vivo, read-out: Drug uptake; summary of the method: as §3
[19] = tested on: Hepatitis C virus; test: Antiviral activity against HCV genotype 1b pseudoparticle infected in human Huh7.5 cells assessed as reduction in viral replication; format: functional, organism-based; settings: Hepacivirus hominis; subtype 1b
Summary of the method: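 Genotype 1b or 2a HCV pseudoparticles made by co-transfecting HEK 293T cells with envelope and luciferase-reporter HIV plasmids; input standardized by luciferase. Huh7.5 cells co-incubated with compound and HCVpp for 4 h at 37°C, washed, then luciferase read at 72 h.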

[20] = Toxicity in Kunming mouse at 250 to 1000 mg/kg dosed via single oral gavage and measured on day 7 post treatment; format: organism-based; settings: in vivo; summary of the method: as §2
[21] = Apparent Volume of distribution in Sprague-Dawley rat at 15 mg/kg, po measured after 0.08 to 72 hrs post dose by LC-MS/MS analysis; format: ADME, organism-based; settings: in vivo; summary of the method: as §3
[22] = Clearance in beagle dog at 15 mg/kg, po measured after 0.08 to 72 hrs post dose by LC-MS/MS analysis; format: ADME, organism-based, Canis lupus familiaris; settings: in vivo; summary of the method: as §3
[23] = Cmax in beagle dog at 5 mg/kg, iv measured after 0.08 to 72 hrs post dose by LC-MS/MS analysis; format: ADME, organism-based, Canis lupus familiaris; parameters: dose 5 mg/kg, route intravenous; settings: in vivo; summary of the method: as §3
[24] = tested on: Hepatitis C virus; test: Antiviral activity against HCV GS4.3 infected in human Huh7.5 cells assessed as reduction in viral replication at 0.3125 to 5 uM simultaneously treated with viral infection for 4 hrs and measured after 72 hrs by In-Cell Western assay; format: functional, organism-based; settings: Hepacivirus hominis; summary of the method: as §4
[25] = Cytotoxicity in African green monkey Vero cells assessed as reduction in cell viability; format: cell-based; settings: chlorocebus sabaeus
[26] = Drug level in Sprague-Dawley rat at 15 mg/kg, po measured after 24 hrs post dose by LC-MS/MS analysis; format: ADME, organism-based; settings: in vivo, read-out: Drug uptake; summary of the method: as §3
[27] = Cmax in Sprague-Dawley rat at 15 mg/kg, po measured after 0.08 to 72 hrs post dose by LC-MS/MS analysis; format: ADME, organism-based; parameters: dose 15 mg/kg, route oral; settings: in vivo; summary of the method: as §3
[28] = Drug level in Sprague-Dawley rat at 5 mg/kg, iv measured after 72 hrs post dose by LC-MS/MS analysis; format: ADME, organism-based; settings: in vivo, read-out: Drug uptake; summary of the method: as §3

CN(C)CCN(C)c1ccc(C#N)c(CN2CCN(c3ccc(Cl)cc3)CC2)c1
EC50 [1]: 0.03 µM | EC50 [2]: 7.41 µM | Activity [3]: Non-Toxic | CC50 [4]: 18.4 µM | bioavailability [5]: 59% | Activity [6]: Non-Toxic | Activity [7]: Non-Toxic | EC50 [8]: 0.0044 µM | Vd [9]: 20.1 L/kg | Ratio EC50 [10]: 20 | AUC(0-t) at 72 h [11]: 1070 ng·h/mL | concentration at 24 h [12]: 6.16 ng/mL | Activity [13]: Active | bioavailability [14]: 39% | concentration at 24 h [15]: 15.6 ng/mL | Activity ([16]; Hepacivirus hominis): Dose-dependent effect | EC50 ([16]; J6/JFH/JC1, Huh7.5, 72 h): 0.022 µM | Tmax [17]: 3.08 h | concentration at 72 h [18]: 13.7 ng/mL | Activity [19]: Dose-dependent effect | MTD at 7 day [20]: > 1000 mg/kg | Vz [21]: 34.83407 L/kg | CL/F [22]: 200 mL/min/kg | Cmax [23]: 532 ng/mL | Activity [24]: Dose-dependent effect | CC50 [25]: 22.2 µM | concentration at 24 h [26]: 119 ng/mL | Cmax [27]: 501 ng/mL | concentration at 72 h [28]: 9.2 ng/mL
